# Data published in ChEMBL document CHEMBL5042498, “Development of 3-(4-Chlorophenyl)-1-(phenethyl)urea Analogues as Allosteric Modulators of the Cannabinoid Type-1 Receptor: RTICBM-189 is Brain Penetrant and Attenuates Reinstatement of Cocaine-Seeking Behavior” (J Med Chem, 2022).
# Key:
# [1] = biological target: Cannabinoid receptor 2 (Homo sapiens) (UniProt P34972); assay: Antagonist activity at human CB2 receptor CP55940-stimulated calcium mobilization incubated for 15 mins FLIPR assay; format: functional; design: concentration or dose not given beside the values
# How it was run: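 CB2 antagonist screen in human CB2 CHO-RD-HGA16 cells loaded with Calcium 5 dye. Cells were pretreated 15 min at 37 °C with the test compound at a single concentration (10 μM), then challenged with CP55,940 at its EC80 during the FLIPR read (90 s, 485/525 nm). Response is expressed as % inhibition of the CP55,940 EC80 signal.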
# [2] = biological target: T1, Cannabinoid receptor 1 (Homo sapiens, UniProt P21554); assay: Agonist activity at human CB1 receptor CP55940-stimulated calcium mobilization at 10 uM incubated for 15 mins FLIPR assay relative to control; format: functional
# [3] = biological target: Cannabinoid receptor 2 (Homo sapiens) (UniProt P34972); assay: Agonist activity at human CB2 receptor CP55940-stimulated calcium mobilization at 10 uM incubated for 15 mins FLIPR assay relative to control; format: functional
# How it was run: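 CB2 agonist screen in CHO-RD-HGA16 cells stably expressing human CB2, loaded with Calcium 5 dye for 45 min at 37 °C. Cells were pretreated 15 min with vehicle, then the test compound was added at a single concentration. Fluorescence was read on FLIPR every 1 s for 90 s (485/525 nm). Response is expressed as % of CP55,940 Emax.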
# [4] = biological target: T1, Cannabinoid receptor 1; assay: Antagonist activity at N-terminal tagged human CB1 receptor transfected with HEK293 cells assessed as forskolin-stimulated cAMP level in presence of CP55940 by BRET assay; format: functional, cell-based
# How it was run: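 HEK293 cells stably expressing hCB1 (3HA-tagged at Otago, untagged at RTI) are transiently transfected with the CAMYEL BRET cAMP sensor. Cells are serum-starved 30 min and given 5 μM coelenterazine H final. Compound dilutions are added together with 5 μM forskolin and 1 μM CP55,940. BRET (460/535) is read for about 20 min at 37 °C.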
# [5] = biological target: T1, Cannabinoid receptor 1; assay: Allosteric antagonist activity against human CB1 receptor expressed in HEK293 cells membrane measured after 60 mins by [35S]GTPgammaS binding assay; format: functional, cell membranes
# How it was run: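 Membranes from HEK293 cells expressing hCB1 are used in assay buffer (50 mM Tris, 3 mM MgCl2, 0.2 mM EGTA, 100 mM NaCl, 1 mg/ml BSA, pH 7.4). They are preincubated 10 min, then incubated 60 min at 30 °C with 30 μM GDP, 0.1 nM [35S]GTPγS, 100 nM CP55,940 and serially diluted compound (0.1% DMSO final). Nonspecific binding is set with 30 μM unlabeled GTPγS. Reactions are filtered. Data are normalized to CP55,940 alone and fitted by 3-parameter regression; mean of ≥3 experiments in duplicate.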
# [6] = biological target: T1, Cannabinoid receptor 1; assay: Allosteric antagonist activity at human CB1 receptor expressed in CHO-RD-HGA16 cells overexpressing Galpha16 assessed as inhibition of CP55940-stimulated calcium mobilization incubated for 15 mins FLIPR assay; format: functional, cell-based
# [7] = Metabolic stability in rat liver microsomes assessed as half life in presence of NADPH measured upto 45 mins by LC-MS/MS analysis; format: ADME, Microsome; details: 0.75 h
# How it was run: (§1)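 Rat liver microsomes (0.5 mg/mL protein) in 100 mM potassium phosphate, pH 7.4, at 37 °C with 1 mM NADPH. Samples were taken at 0, 5, 15, 30 and 45 min, quenched with acetonitrile and analysed by LC/MS/MS. Half-life and clearance were derived from two independent experiments in duplicate.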
# [8] = Metabolic stability in rat liver microsomes assessed as clearance in presence of NADPH measured upto 45 mins by LC-MS/MS analysis; format: ADME, Microsome; details: 0.75 h; how it was run: as §1
# Sequence of Cannabinoid receptor 2 (Homo sapiens) (P34972 whole entry): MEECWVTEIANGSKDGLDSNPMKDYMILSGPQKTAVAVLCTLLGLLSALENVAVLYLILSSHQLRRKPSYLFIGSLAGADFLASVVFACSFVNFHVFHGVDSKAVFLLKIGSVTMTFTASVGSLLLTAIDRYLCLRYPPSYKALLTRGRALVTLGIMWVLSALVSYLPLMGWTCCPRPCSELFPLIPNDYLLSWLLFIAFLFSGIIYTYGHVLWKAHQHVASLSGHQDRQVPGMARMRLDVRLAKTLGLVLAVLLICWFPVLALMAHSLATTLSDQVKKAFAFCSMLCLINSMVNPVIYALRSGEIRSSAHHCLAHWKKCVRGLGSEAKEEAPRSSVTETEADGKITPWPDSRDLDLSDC
# T1 sequence (P21554 whole entry): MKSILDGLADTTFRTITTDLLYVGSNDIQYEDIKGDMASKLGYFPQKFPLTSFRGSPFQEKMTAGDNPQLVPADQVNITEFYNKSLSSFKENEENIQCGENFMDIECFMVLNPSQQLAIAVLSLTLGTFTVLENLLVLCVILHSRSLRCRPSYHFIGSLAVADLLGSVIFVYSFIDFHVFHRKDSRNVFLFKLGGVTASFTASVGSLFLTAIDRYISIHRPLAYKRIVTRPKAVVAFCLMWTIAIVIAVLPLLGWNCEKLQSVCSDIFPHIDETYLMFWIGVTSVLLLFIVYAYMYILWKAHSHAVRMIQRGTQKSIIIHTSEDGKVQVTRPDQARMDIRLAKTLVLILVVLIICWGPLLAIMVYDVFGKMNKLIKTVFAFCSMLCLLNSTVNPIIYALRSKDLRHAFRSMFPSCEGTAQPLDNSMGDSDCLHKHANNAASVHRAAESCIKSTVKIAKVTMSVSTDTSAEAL
SMILES,Activity [1] [%],Emax [2] [%],Emax [3] [%],IC50 [4] [nM],IC50 [5] [nM],IC50 [6] [nM],t1/2 [7] [min],CLH [8] [µL/min/mg]
O=C(NCCc1cccc(F)c1)Nc1ccc(Cl)cc1,< 35,< 30,< 20,1350,6760,51.3,–,–
O=C(NCCc1ccc(O)cc1)Nc1ccc(Cl)cc1,< 35,< 30,< 20,–,–,> 10000,–,–
O=C(NCCc1ccc(N2CCCCC2)cc1)Nc1ccc(Cl)cc1,< 35,–,< 20,–,–,912,–,–
COc1ccc(CCNC(=O)Nc2ccc(Cl)cc2)cc1OC,< 35,< 30,< 20,> 10000,> 10000,1780,–,–
O=C(NCCc1ccccc1)Nc1ccc(Cl)cc1,< 35,–,< 20,3470,6760,186,–,–
N#Cc1cccc(CCNC(=O)Nc2ccc(Cl)cc2)c1,< 35,–,< 20,871,832,145,–,–
O=C(NCCc1ccc(C(F)(F)F)cc1)Nc1ccc(Cl)cc1,< 35,< 30,< 20,–,–,178,–,–
O=C(NCCc1ccc(-c2ccccc2)cc1)Nc1ccc(Cl)cc1,< 35,< 30,< 20,–,–,871,–,–
O=C(NCCc1c(F)cccc1Cl)Nc1ccc(Cl)cc1,< 35,< 30,< 20,–,–,398,–,–
Cc1cc(C)cc(CCNC(=O)Nc2ccc(Cl)cc2)c1,< 35,–,< 20,6610,6610,28.8,–,–
O=C(NCCc1ccc(Br)cc1)Nc1ccc(Cl)cc1,< 35,< 30,< 20,–,–,148,–,–
O=C(NCCc1cccc(C(F)(F)F)c1)Nc1ccc(Cl)cc1,< 35,< 30,< 20,676,1290,28.8,15.5,90
O=C(NCCc1ccccc1C(F)(F)F)Nc1ccc(Cl)cc1,< 35,< 30,< 20,3240,4270,126,–,–
O=C(NCCc1cc(Cl)cc(Cl)c1)Nc1ccc(Cl)cc1,< 35,–,< 20,4370,1740,24,–,–
N#Cc1ccc(CCNC(=O)Nc2ccc(Cl)cc2)cc1,< 35,< 30,< 20,–,–,437,–,–
Cc1ccc(CCNC(=O)Nc2ccc(Cl)cc2)cc1C,< 35,–,< 20,1150,2570,47.9,–,–
Cc1cccc(CCNC(=O)Nc2ccc(Cl)cc2)c1,< 35,< 30,< 20,912,3020,41.7,13.7,102

SMILES,Activity [1] [%],Emax [2] [%],Emax [3] [%],IC50 [4] [nM],IC50 [5] [nM],IC50 [6] [nM],t1/2 [7] [min],CLH [8] [µL/min/mg]
CN(C)c1cccc(CCNC(=O)Nc2ccc(Cl)cc2)c1,< 35,< 30,< 20,–,–,1620,–,–
O=C(NCCc1ccc(Cl)cc1)Nc1ccc(Cl)cc1,< 35,< 30,< 20,–,–,162,–,–
O=C(NCCc1ccccc1Cl)Nc1ccc(Cl)cc1,< 35,< 30,< 20,–,–,229,–,–
O=C(NCCc1cccc(OC(F)(F)F)c1)Nc1ccc(Cl)cc1,< 35,–,< 20,10700,7940,93.3,–,–
O=C(NCCc1cccc(Br)c1)Nc1ccc(Cl)cc1,< 35,–,< 20,724,3470,32.4,–,–
COc1cccc(CCNC(=O)Nc2ccc(Cl)cc2)c1,< 35,< 30,< 20,7760,12300,447,–,–
CN(C)c1ccc(CCNC(=O)Nc2ccc(Cl)cc2)cc1,< 35,< 30,< 20,–,–,257,–,–
COc1cc(CCNC(=O)Nc2ccc(Cl)cc2)cc(OC)c1,< 35,< 30,< 20,–,–,1070,–,–
O=C(NCCc1c(F)cc(F)cc1F)Nc1ccc(Cl)cc1,< 35,< 30,< 20,–,–,79.4,–,–
CS(=O)(=O)c1ccc(CCNC(=O)Nc2ccc(Cl)cc2)cc1,< 35,< 30,< 20,–,–,> 10000,–,–
O=C(NCCc1ccc([N+](=O)[O-])cc1)Nc1ccc(Cl)cc1,< 35,< 30,< 20,1780,2950,85.1,–,–
O=C(NCCc1c(F)c(F)c(F)c(F)c1F)Nc1ccc(Cl)cc1,< 35,< 30,< 20,–,–,32.4,–,–
Cc1ccc(CCNC(=O)Nc2ccc(Cl)cc2)cc1,< 35,< 30,< 20,2040,13800,135,–,–
COc1ccccc1CCNC(=O)Nc1ccc(Cl)cc1,< 35,< 30,< 20,–,–,1580,–,–
O=C(NCCc1ccccc1F)Nc1ccc(Cl)cc1,< 35,< 30,< 20,–,–,170,–,–
COc1cc(CCNC(=O)Nc2ccc(Cl)cc2)ccc1O,< 35,< 30,< 20,–,–,> 10000,–,–
O=C(NCCc1ccc(Cl)cc1Cl)Nc1ccc(Cl)cc1,< 35,< 30,< 20,–,–,166,–,–
